Experimental data as given in ChEMBL document CHEMBL1123569 (J Med Chem, 1987).
*1 amine or outer side, *2 acyl side, *3 side chain or, on linkers, in order; H or OH if unused. Where a SMILES comes first, the peptide text is derived from it. [ ]: non-standard residue; d: D form. The star is where a group is joined. ξ: configuration not given here. Met(O2) = CS(=O)(=O)CC[C@H](N)C(=O)O; Sta = CC(C)C[C@H](N)[C@@H](O)CC(=O)O; X1 = O=C(C(N[*:1])c1cccs1)[*:2]; ξGly(cPent) = NC(C(=O)O)C1CCCC1; Cha = N[C@@H](CC1CCCCC1)C(=O)O; Isovaleryl = CC(C)CC(=O)*; ξChg = NC(C(=O)O)C1CCCCC1; ξPhg = NC(C(=O)O)c1ccccc1; Nle = CCCC[C@H](N)C(=O)O; Boc = CC(C)(C)OC(=O)*; Bn = c1ccc(C*)cc1; X2 = c1cncc(C*)c1

target: T1, Renin (Homo sapiens, UniProt P00797); assay: Inhibition of human plasma renin; format: cell-free
T1 sequence (P00797 whole entry): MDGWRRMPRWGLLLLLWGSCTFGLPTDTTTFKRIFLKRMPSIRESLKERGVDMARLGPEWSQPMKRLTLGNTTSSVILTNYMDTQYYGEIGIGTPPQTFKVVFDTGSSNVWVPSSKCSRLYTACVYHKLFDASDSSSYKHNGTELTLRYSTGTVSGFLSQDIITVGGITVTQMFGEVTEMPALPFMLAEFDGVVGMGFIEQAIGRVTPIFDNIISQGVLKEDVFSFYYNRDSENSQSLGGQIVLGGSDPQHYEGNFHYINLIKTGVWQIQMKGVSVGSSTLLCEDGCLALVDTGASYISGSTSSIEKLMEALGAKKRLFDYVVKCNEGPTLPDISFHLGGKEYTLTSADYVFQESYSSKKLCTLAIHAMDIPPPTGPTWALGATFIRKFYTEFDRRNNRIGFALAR
In short: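 Enriched human plasma renin preparation, substrate its own endogenous angiotensinogen (about 2×10^-6 M). Inhibitor added over a range of increasing concentrations. Angiotensin I released was quantified by RIA. With substrate held constant across the series, IC50 is treated as linearly proportional to Ki.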

SMILES | IC50 [nM]
COC(=O)C[C@H](O)[C@H](CC(C)C)NC(=O)[C@H](C)NC(=O)C[C@H](O)[C@H](CC(C)C)NC(=O)[C@H](CCC(N)=O)NC(=O)[C@H](Cc1ccccc1)NC(=O)OC(C)(C)C (Boc-FQ[Sta]A[Sta]-OMe) | 316
COC(=O)C[C@H](O)[C@H](CC(C)C)NC(=O)[C@H](C)NC(=O)C[C@H](O)[C@H](CC(C)C)NC(=O)[C@H](COCc1ccccc1)NC(=O)[C@H](Cc1ccccc1)NC(=O)OC(C)(C)C (Boc-FS(Bn)[Sta]A[Sta]-OMe) | 174
COC(=O)C[C@H](O)[C@H](CC(C)C)NC(=O)[C@H](C)NC(=O)C[C@H](O)[C@H](CC(C)C)NC(=O)C(NC(=O)[C@H](Cc1ccccc1)NC(=O)OC(C)(C)C)c1ccccc1 (some centres undefined) (Boc-F[ξPhg][Sta]A[Sta]-OMe) | 93.3
COC(=O)C[C@H](O)[C@H](CC(C)C)NC(=O)[C@H](C)NC(=O)C[C@H](O)[C@H](CC(C)C)NC(=O)[C@H](CCS(C)(=O)=O)NC(=O)[C@H](Cc1ccccc1)NC(=O)OC(C)(C)C (Boc-F[Met(O2)][Sta]A[Sta]-OMe) | 10000
COC(=O)C[C@H](O)[C@H](CC(C)C)NC(=O)[C@H](C)NC(=O)C[C@H](O)[C@H](CC(C)C)NC(=O)C(NC(=O)[C@H](Cc1ccccc1)NC(=O)OC(C)(C)C)c1cccs1 (some centres undefined) (Boc-F[X1][Sta]A[Sta]-OMe) | 251
COC(=O)C[C@H](O)[C@H](CC(C)C)NC(=O)[C@H](C)NC(=O)C[C@H](O)[C@H](CC(C)C)NC(=O)[C@H](Cc1c[nH]c2ccccc12)NC(=O)[C@H](Cc1ccccc1)NC(=O)OC(C)(C)C (Boc-FW[Sta]A[Sta]-OMe) | 120
COC(=O)C[C@H](O)[C@H](CC(C)C)NC(=O)[C@H](C)NC(=O)C[C@H](O)[C@H](CC(C)C)NC(=O)[C@H](Cc1ccc(OCc2ccccc2)cc1)NC(=O)[C@H](Cc1ccccc1)NC(=O)OC(C)(C)C (Boc-FY(Bn)[Sta]A[Sta]-OMe) | 1410
COC(=O)C[C@H](O)[C@H](CC(C)C)NC(=O)[C@H](C)NC(=O)C[C@H](O)[C@H](CC(C)C)NC(=O)[C@H](COCc1cccnc1)NC(=O)[C@H](Cc1ccccc1)NC(=O)OC(C)(C)C (Boc-FS(X2)[Sta]A[Sta]-OMe) | 316
COC(=O)C[C@H](O)[C@H](CC(C)C)NC(=O)[C@H](C)NC(=O)C[C@H](O)[C@H](CC(C)C)NC(=O)[C@H](Cc1ccccc1)NC(=O)[C@H](Cc1ccccc1)NC(=O)CC(C)C (Isovaleryl-FF[Sta]A[Sta]-OMe) | 316
CCCC[C@H](NC(=O)[C@H](Cc1ccccc1)NC(=O)OC(C)(C)C)C(=O)N[C@@H](CC(C)C)[C@@H](O)CC(=O)N[C@@H](C)C(=O)N[C@@H](CC(C)C)[C@@H](O)CC(=O)O (Boc-F[Nle][Sta]A[Sta]-OH) | 30.2
COC(=O)C[C@H](O)[C@H](CC(C)C)NC(=O)[C@H](C)NC(=O)C[C@H](O)[C@H](CC(C)C)NC(=O)[C@H](Cc1ccccc1)NC(=O)[C@H](Cc1ccccc1)NC(C)=O (Ac-FF[Sta]A[Sta]-OMe) | 1410

Results, then the compound that gave them:

IC50 [nM] | SMILES
316 | COC(=O)C[C@H](O)[C@H](CC(C)C)NC(=O)[C@H](C)NC(=O)C[C@H](O)[C@H](CC(C)C)NC(=O)[C@H](CCSC)NC(=O)[C@H](Cc1ccccc1)NC(=O)OC(C)(C)C (Boc-FM[Sta]A[Sta]-OMe)
490 | COC(=O)C[C@H](O)[C@H](CC(C)C)NC(=O)[C@H](C)NC(=O)C[C@H](O)[C@H](CC(C)C)NC(=O)[C@H](CC1CCCCC1)NC(=O)[C@H](Cc1ccccc1)NC(=O)OC(C)(C)C (Boc-F[Cha][Sta]A[Sta]-OMe)
437 | COC(=O)C[C@H](O)[C@H](CC(C)C)NC(=O)[C@H](C)NC(=O)C[C@H](O)[C@H](CC(C)C)NC(=O)[C@H](CO)NC(=O)[C@H](Cc1ccccc1)NC(=O)OC(C)(C)C (Boc-FS[Sta]A[Sta]-OMe)
37.2 | COC(=O)C[C@H](O)[C@H](CC(C)C)NC(=O)[C@H](C)NC(=O)C[C@H](O)[C@H](CC(C)C)NC(=O)C(NC(=O)[C@H](Cc1ccccc1)NC(=O)OC(C)(C)C)C1CCCC1 (some centres undefined) (Boc-F[ξGly(cPent)][Sta]A[Sta]-OMe)
112 | CCOC[C@H](NC(=O)[C@H](Cc1ccccc1)NC(=O)OC(C)(C)C)C(=O)N[C@@H](CC(C)C)[C@@H](O)CC(=O)N[C@@H](C)C(=O)N[C@@H](CC(C)C)[C@@H](O)CC(=O)OC (Boc-FS(Et)[Sta]A[Sta]-OMe)
120 | CCCC[C@H](NC(=O)[C@H](Cc1ccccc1)NC(=O)OC(C)(C)C)C(=O)N[C@@H](CC(C)C)[C@@H](O)CC(=O)N[C@@H](C)C(=O)N[C@@H](CC(C)C)[C@@H](O)CC(=O)OC (Boc-F[Nle][Sta]A[Sta]-OMe)
151 | COC(=O)C[C@H](O)[C@H](CC(C)C)NC(=O)[C@H](C)NC(=O)C[C@H](O)[C@H](CC(C)C)NC(=O)C(NC(=O)[C@H](Cc1ccccc1)NC(=O)OC(C)(C)C)C1CCCCC1 (some centres undefined) (Boc-F[ξChg][Sta]A[Sta]-OMe)
1200 | COC(=O)C[C@H](O)[C@H](CC(C)C)NC(=O)[C@H](C)NC(=O)C[C@H](O)[C@H](CC(C)C)NC(=O)[C@H](CC(N)=O)NC(=O)[C@H](Cc1ccccc1)NC(=O)OC(C)(C)C (Boc-FN[Sta]A[Sta]-OMe)
